Active and inactive are the calls of the source.
What was measured:
[1] = target: T1, Fatty-acid amide hydrolase 1 (Homo sapiens) (UniProt O00519); assay: Inhibition of recombinant human FAAH using AMC arachidonoylamide as substrate at 10 uM after 30 mins by fluorescence assay relative to control
T1 sequence (whole entry): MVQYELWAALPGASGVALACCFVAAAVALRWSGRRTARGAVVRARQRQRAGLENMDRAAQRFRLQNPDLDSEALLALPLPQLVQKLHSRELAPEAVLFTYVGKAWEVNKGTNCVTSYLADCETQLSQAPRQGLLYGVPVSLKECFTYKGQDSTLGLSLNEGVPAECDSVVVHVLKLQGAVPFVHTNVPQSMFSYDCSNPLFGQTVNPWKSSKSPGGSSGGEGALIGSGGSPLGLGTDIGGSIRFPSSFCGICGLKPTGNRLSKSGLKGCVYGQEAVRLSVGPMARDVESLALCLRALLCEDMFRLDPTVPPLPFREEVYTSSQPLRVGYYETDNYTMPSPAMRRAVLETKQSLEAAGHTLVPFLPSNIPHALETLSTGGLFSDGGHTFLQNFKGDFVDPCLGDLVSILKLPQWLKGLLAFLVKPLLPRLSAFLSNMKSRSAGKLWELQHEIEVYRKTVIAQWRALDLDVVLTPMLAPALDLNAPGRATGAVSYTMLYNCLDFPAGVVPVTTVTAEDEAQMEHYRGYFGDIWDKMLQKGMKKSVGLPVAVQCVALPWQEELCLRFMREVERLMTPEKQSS
Summary of the method: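 Human recombinant FAAH (0.9 µg/well) in 125 mM Tris pH 9.0 with 1 mM EDTA and 0.1 mg/ml BSA at room temperature. Substrate was AMC arachidonoylamide, final 10 µM. Compound range 200–0.0128 µM. Fluorescence (ex 340/em 460 nm) read after 30 min with no-enzyme blanks subtracted. IC50 from sigmoidal dose-response fit.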

Mus musculus [2] = assay: Antinociceptive activity in po dosed oxaliplatin-induced neuropathic pain 4r5CD-1 albino mouse model assessed as pain relief treated on day 15 post oxaliplatin treatment by cold plate test; assay type: functional, organism-based
Summary of the method: (§1)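 Male CD-1 mice (22–25 g) received oxaliplatin 2.4 mg/kg i.p. in 5% glucose on days 1-2, 5-9, 12-14. On day 15 a single p.o. dose (10 or 30 mg/kg) suspended in CMC was given. Cold plate at 4 °C ± 1 °C, 60 s cut-off, latency to first paw lick or lift timed after dosing. 10 mice per group over 2 sets, mean ± S.E.M., one-way ANOVA with Bonferroni.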

Mus musculus [3] = assay: Effect on 2-AG level in spinal cord of oxaliplatin-induced neuropathic pain 4r5CD-1 albino mouse model at 30 mg/kg, po measured at 1 hr post last dose on day 15 by LC-MS/MS analysis; assay type: functional, organism-based
Summary of the method: (§2)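 Mice received oxaliplatin 2.4 mg/kg i.p. plus compound 30 mg/kg p.o. or vehicle for 14 days. On day 15 they were decapitated 1 h after the last dose. Brain and spinal cord were washed in PBS and snap-frozen. 2-AG was quantified by LC-MS/MS.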

Mus musculus [4] = assay: Effect on 2-AG level in brain of oxaliplatin-induced neuropathic pain 4r5CD-1 albino mouse model at 30 mg/kg, po measured at 1 hr post last dose on day 15 by LC-MS/MS analysis; assay type: functional, organism-based; summary of the method: as §2
[5] = target: Cannabinoid receptor 2 (Homo sapiens) (UniProt P34972); assay: Displacement of [3H]CP55,940 from human CB2 receptor expressed in CHOK1 cell membranes at 10 uM after 90 mins relative to control
Summary of the method: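 Membranes expressing hCB1 or hCB2 were incubated in 50 mM Tris-HCl, 2.5 mM EDTA, 5 mM MgCl2 with fatty-acid-free BSA, pH 7.4. Incubation with compound and 0.5 nM [3H]CP55,940 for 90 min at 30 °C. Nonspecific binding defined with 10 µM […]. Samples were filtered on GF/B, washed twelve times with ice-cold buffer, and radioactivity counted.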

Mus musculus [6] = assay: Antinociceptive activity in oxaliplatin-induced 4r5CD-1 albino mouse assessed as […] pain relief at 30 mg/kg, po cotreated with oxaliplatin on day 1 to 14 measured up to 24 hrs post last on day 15 by cold plate test; assay type: functional, organism-based
Summary of the method: (§3)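 Male CD-1 mice (22–25 g) given oxaliplatin 2.4 mg/kg i.p. in 5% glucose on days 1-2, 5-9, 12-14. Compound suspended in CMC, 30 mg/kg p.o., given on the same schedule. Cold plate held at 4 °C ± 1 °C, 60 s cut-off. Latency to first hind-paw lifting or licking recorded on days 7 and 15, 24 h after the last dose. 10 mice per group over 2 sets, mean ± S.E.M.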

Mus musculus [7] = assay: Antinociceptive activity in oxaliplatin-induced neuropathic pain 4r5CD-1 albino mouse model assessed as reduction in licking latency at 10 mg/kg, po treated on day 15 post oxaliplatin treatment measure at 30 mins post dose by cold plate test; assay type: functional, organism-based; summary of the method: as §1
Mus musculus [8] = assay: Antinociceptive activity in oxaliplatin-induced neuropathic pain 4r5CD-1 albino mouse model assessed as reduction in cold allodynia at 30 mg/kg, po cotreated with oxaliplatin on day 1 to 14 measured on day 7 and 15 by cold plate test; assay type: functional, organism-based; summary of the method: as §3
Mus musculus [9] = assay: Antinociceptive activity in oxaliplatin-induced neuropathic pain 4r5CD-1 albino mouse model assessed as reduction in licking latency at 30 mg/kg, po treated on day 15 post oxaliplatin treatment measure at 30 to 45 mins post dose by cold plate test; assay type: functional, organism-based; summary of the method: as §1
[10] = target: T2, Monoglyceride lipase (Homo sapiens) (UniProt Q99685); details: 20 uM
T2 sequence (whole entry): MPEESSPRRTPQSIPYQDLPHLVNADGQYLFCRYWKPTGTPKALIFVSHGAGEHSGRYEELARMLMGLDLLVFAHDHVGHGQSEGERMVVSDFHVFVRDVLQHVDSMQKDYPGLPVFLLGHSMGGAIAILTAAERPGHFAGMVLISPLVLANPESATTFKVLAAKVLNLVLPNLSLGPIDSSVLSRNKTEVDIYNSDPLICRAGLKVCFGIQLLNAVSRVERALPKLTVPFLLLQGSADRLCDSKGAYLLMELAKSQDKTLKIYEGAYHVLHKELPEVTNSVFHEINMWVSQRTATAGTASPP

[11] = target: T2, Monoglyceride lipase (Homo sapiens); details: 20 uM; remark: listed apart in the source

Chain of Cannabinoid receptor 2 (Homo sapiens) (P34972 whole entry): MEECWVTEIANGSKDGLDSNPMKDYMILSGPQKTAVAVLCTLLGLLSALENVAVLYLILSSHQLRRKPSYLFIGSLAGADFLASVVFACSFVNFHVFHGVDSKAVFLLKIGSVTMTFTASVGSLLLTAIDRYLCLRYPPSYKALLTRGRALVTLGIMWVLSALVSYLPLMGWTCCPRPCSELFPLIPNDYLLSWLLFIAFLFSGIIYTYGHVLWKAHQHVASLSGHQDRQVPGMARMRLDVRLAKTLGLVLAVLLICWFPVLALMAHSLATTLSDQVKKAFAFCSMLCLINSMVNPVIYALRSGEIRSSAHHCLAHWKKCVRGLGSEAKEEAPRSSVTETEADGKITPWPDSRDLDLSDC

inhibition [1]: 7%
inhibition [5]: 35%
inhibition [10]: Active
inhibition [11]: Active
SMILES: Cc1cccc(Cn2nc(C(=O)N3CCC(Cc4ccccc4)CC3)cc2-c2ccc(O)cc2)c1
Activity (Mus musculus [2]): Dose-dependent effect
Activity (Mus musculus [3]): inactive
Activity (Mus musculus [4]): inactive
Activity (Mus musculus [6]): Active
Activity (Mus musculus [7]): Active
Activity (Mus musculus [8]): Active
Activity (Mus musculus [9]): Active
